Source: PMC3941648 (Protein and peptide letters, 2014)
Entries after “also recorded” stand apart in the source; their conditions may differ. *: point of attachment. FITC = O=C1OC2(c3ccc(O)cc3Oc3cc(O)ccc32)c2ccc(NC(=S)*)cc21; Biotin = O=C1N[C@H]2[C@H](CS[C@H]2CCCCC(=O)*)N1; Ahx = NCCCCCC(=O)O

Tests used:
Format in all cases: cell-based, Chinese hamster
[1] = system: wild-type CHO K1 cells; assay: Cellular uptake of FITC-labeled peptides, flow cytometry and confocal microscopy; settings: as stated in the abstract; cell type not stated
Outline: (§1)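 CHO K1 wild-type and GAG-deficient mutants were grown in DMEM/F12 with 10% FBS at 37 °C. At ~75% confluence (48 h after seeding), cells were exposed to 20 μM FITC-labelled peptide for 2 h at 37 °C, then trypsinised, washed and analysed by flow cytometry. Dead cells (7-AAD-positive) were gated out, ≥5,000 events were collected and uptake was expressed relative to wild-type. Confocal imaging used a ~0.40 micron mid Z-section. Triplicates, mean ± S.D., t test.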

[2] = system: pgs A-745 cells; assay: Cellular uptake of peptide-horseradish peroxidase; settings: pgs A-745 cells lacking surface GAGs; 240 ng/ml complex, 30 min, 37°C; TMB substrate, 405 nm; n=3
[3] = system: pgs D-677 cells (heparan sulfate-defective CHO K1 mutant); assay: Cellular uptake of FITC-labeled peptides, flow cytometry and confocal microscopy; settings: deduced from uptake in pgs D-677 versus wt CHO K1; 20 μM, 2 h, 37°C
Outline: as §1

[4] = system: pgs C-605 cells (sulfate transporter-defective CHO K1 mutant); assay: Cellular uptake of FITC-labeled peptides, flow cytometry; settings: 20 μM FITC-labeled peptide, 2 h, 37°C
Outline: (§2)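 Mutant and wild-type CHO K1 cells were seeded 48 h before use and treated at ~75% confluence with 20 μM FITC-labelled peptide in DMEM/F12 for 2 h at 37 °C. Cells were washed, trypsinised for 5 min and resuspended at 2×10⁶ cells/ml. 7-AAD (0.5 ng/μl final) excluded dead cells. Fluorescence was read with 488-nm excitation on ≥5,000 live events and compared with wild-type. Triplicates, mean ± S.D.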

[5] = system: pgs F-17 cells (2-O-sulfation-defective CHO K1 mutant); assay: as above; settings: 20 μM FITC-labeled peptide, 2 h, 37°C
Outline: as §2

Substance: {FITC-Ahx}-KKGFYKKK-NH2 [KK-8]
- Uptake activity retained within KW-22 (abstract) [1]: no uptake activity

Substance: {Biotin-Ahx}-KKGFYKKKQCRPSKGRKRGFCWAVDKYG-NH2 (cysteine pairing not given here) [KG-28]
- Uptake of complex into cells (peroxidase activity of cell extracts) [2]: abolished

Substance: {FITC-Ahx}-KKGFYKKKQCRPSKGRKRGFCW-NH2 (cysteine pairing not given here) [KW-22]
- Contribution of heparan sulfate to total uptake [3]: ~ 38%
- Cellular fluorescence (uptake) compared with wt CHO K1 [4]: comparable with that of the wt cells
- Cellular uptake compared with wt CHO K1 [5]: comparable to that in wt cells; also recorded: barely affected
